From article PMC10463567 (Journal of medicinal chemistry, 2023)
Values joined by “and” are separate entries in the source; they are usually repeats but may differ in a detail not shown here. Equal values may be shown once. “Also recorded” adds a separate entry of the source. Where a name gives a salt, the structure may show the parent alone.

Experiments:
[1] = tested on: ZIKV (FLR strain, Colombia, 2015); assay: Anti-ZIKV; type: cell-based, Zika virus; details: Vero cells; for % inhibition of ZIKV at 10 μM: ZIKV FLV (FLR) strain, viral titer vs untreated
Vero cells = assay: Cytotoxicity to Vero cells in the anti-ZIKV screen; type: cell-based, monkey; details: 10 μM screen; in Table 2 printed in the % inhibition at 10 μM column
In short: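 Cytopathic effect and cell death were scored by microscope, with MTT to quantitate viable cells. Compounds giving CPE-like phenotype or cell death at 10 μM were flagged as cytotoxic.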

ZIKV RNA = assay: Quantitative RT-PCR of ZIKV RNA copies in supernatant of infected Vero cells; type: cell-based, Zika virus
In short: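 Viral RNA was extracted with TRIzol from 50 μL of culture supernatant. One-step TaqMan RT-qPCR used ZIKV-specific primers and probe amplifying envelope gene region 3. ZIKV RNA was expressed as copies/mL, calculated from a standard curve.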

[2] = tested on: Zika virus NS5, NS3 and capsid proteins; assay: Western blot of viral NS5, NS3 and capsid proteins in ZIKV-infected Vero cells; type: cell-based; details: 48h
ZIKV = assay: Anti-ZIKV activity in Vero cells with added glutathione; type: cell-based, Zika virus; details: 1 mM GSH in culture media
In short: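 ZIKV (FLR strain) infected Vero cells were given test compound in culture medium supplemented with 1 mM glutathione, a nucleophilic thiol, to test whether the compound acts by covalent reaction. Anti-ZIKV activity was read in the cell-based antiviral assay.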

ZIKV (FLV strain) = assay: Time-of-addition; type: cell-based, Zika virus; details: 1 μM, added together with virus, Vero cells

For “3-(3-tert-Butylphenyl)-2-[2-(1-naphthyl)ethenyl]-4(3H)-quinazolinone [Compound 19]”, the “% inhibition of ZIKV at 10 μM” value ([1]; 10 μM, 10 µM) was 68% and 68.4%.
For “3-(3-tert-Butylphenyl)-2-[2-(3-methoxyl-2-pyridinyl)ethenyl]-4(3H)-quinazolinone [Compound 11]”, the “% inhibition of ZIKV at 10 μM” value ([1]; 10 μM) was 0%.
For “3-(3-tert-Butylphenyl)-2-[2-(4-trifluoromethyl-3-pyridinyl)ethenyl]-4(3H)-quinazolinone [Compound 3]”, the “% inhibition of ZIKV at 10 μM” value ([1]; 10 μM) was 90.0%.
In the case of “6-(4-Methylpiperazin-1-yl)-3-(3-tert-butylphenyl)-2-(2,6-dimethoxystyryl)-4(3H)-quinazolinone [Compound 40]”, the “Cytotoxicity to Vero cells” value (Vero cells) is reported as “Cytotoxic”.
For “6-(Piperidin-1-yl)-3-(3-tert-butylphenyl)-2-(2,6-dimethoxystyryl)-4(3H)-quinazolinone [Compound 39]”, the “% inhibition of ZIKV at 10 μM” value ([1]; 10 μM) was 96.8%.
`CCN(CC)c1ccc2nc(/C=C/c3cccc(OC)n3)n(-c3cccc(C(C)(C)C)c3)c(=O)c2c1` [Compound 1, 6-Diethylamino-3-(3-tert-butylphenyl)-2-[2-(6-methoxyl-2-pyridinyl)ethenyl]-4(3H)-quinazolinone] was tested, and the “fold activity enhancement to inhibit ZIKV replication compared to unsubstituted compound 11” value ([1]; 10 μM) was ≥ 1,000 fold.
For `CC(C)(C)c1cccc(-n2c(/C=C/c3cccnc3)nc3ccccc3c2=O)c1` [Compound 12, 3-(3-tert-Butylphenyl)-2-[2-(3-pyridinyl)ethenyl]-4(3H)-quinazolinone], the “% inhibition of ZIKV at 10 μM” value ([1]; 10 μM) was “inactive”.
In the case of `CC(C)(C)c1cccc(-n2c(/C=C/c3ccccc3)nc3ccccc3c2=O)c1` [Compound 15, 3-(3-tert-Butylphenyl)-2-(2-phenylethenyl)-4(3H)-quinazolinone], the “% inhibition of ZIKV at 10 μM” value ([1]; 10 μM) is reported as “inactive”.
For `COc1cccc(/C=C/c2nc3ccc(Cl)cc3c(=O)n2-c2cccc(C(C)(C)C)c2)n1` [Compound 20, 6-Chloro-3-(3-tert-butylphenyl)-2-[2-(6-methoxyl-2-pyridinyl)ethenyl]-4(3H)-quinazolinone], the “% inhibition of ZIKV at 10 μM” value ([1]; 10 μM) was “inactive”.
For `COc1ccc2nc(/C=C/c3cccc(OC)n3)n(-c3cccc(C(C)(C)C)c3)c(=O)c2c1` [Compound 21, 6-Methoxy-3-(3-tert-butylphenyl)-2-[2-(6-methoxyl-2-pyridinyl)ethenyl]-4(3H)-quinazolinone], the “% inhibition of ZIKV at 10 μM” value ([1]; 10 μM) was “inactive”.
For `COc1cccc(/C=C/c2nc3ccc(N4CCCCC4)cc3c(=O)n2-c2cccc(C(C)(C)C)c2)n1` [Compound 22, 6-(Piperidin-1-yl)-3-(3-tert-butylphenyl)-2-[2-(6-methoxyl-2-pyridinyl)ethenyl]-4(3H)-quinazolinone], the “ZIKV RNA copies in the supernatant” value (ZIKV RNA) was “dose-dependently reduce”.
`COc1cccc(/C=C/c2nc3ccc(N4CCNCC4)cc3c(=O)n2-c2cccc(C(C)(C)C)c2)n1` [Compound 25, 6-(Piperazin-1-yl)-3-(3-tert-butylphenyl)-2-[2-(6-methoxyl-2-pyridinyl)ethenyl]-4(3H)-quinazolinone hydrochloride] was tested, and the “Cytotoxicity to Vero cells” value (Vero cells) was “significant cytotoxicity; also recorded: Cytotoxic”.
For `COc1cccc(/C=C/c2nc3ccc(N4CCN(C)CC4)cc3c(=O)n2-c2cccc(C(C)(C)C)c2)n1` [Compound 26, 6-(4-Methylpiperazin-1-yl)-3-(3-tert-butylphenyl)-2-[2-(6-methoxyl-2-pyridinyl)ethenyl]-4(3H)-quinazolinone], the “Cytotoxicity to Vero cells” value (Vero cells) was “Cytotoxic”.
For `COc1cccc(/C=C/c2nc3ccc(N4CCOCC4)cc3c(=O)n2-c2cccc(C(C)(C)C)c2)n1` [Compound 27, 6-Morpholino-3-(3-tert-butylphenyl)-2-[2-(6-methoxyl-2-pyridinyl)ethenyl]-4(3H)-quinazolinone], the “fold more potent antiviral activity than compound 22” value ([1]; ZIKV-FLR, EC50 comparison) was ~ 4 ×, the “Cytotoxicity to Vero cells” value (Vero cells) was “without cytotoxicity” and the “ZIKV RNA copies in the supernatant” value (ZIKV RNA) was “dose-dependently reduce”. For the same molecule, the “cellular levels of viral NS5, NS3 and capsid proteins” value [2] was “significantly reduce”, the “anti-ZIKV activity in the presence of GSH” value (ZIKV) was “not affected” and the “viral titer reduction, 2h-pretreatment” value (ZIKV (FLV strain)) was no less than 90%.
`COc1cccc(/C=C/c2nc3ccc(N4CCC(N5CCOCC5)CC4)cc3c(=O)n2-c2cccc(C(C)(C)C)c2)n1` [Compound 28, 6-(4-Morpholinopiperidin-1-yl)-3-(3-tert-butylphenyl)-2-[2-(6-methoxyl-2-pyridinyl)ethenyl]-4(3H)-quinazolinone] was tested, and the “Cytotoxicity to Vero cells” value (Vero cells) was “without cytotoxicity”.
In the case of `COc1cccc(/C=C/c2nc3ccc(-c4ccncc4)cc3c(=O)n2-c2cccc(C(C)(C)C)c2)n1` [Compound 29, 6-(Pyridin-4-yl)-3-(3-tert-butylphenyl)-2-[2-(6-methoxypyridin-2-yl)vinyl]-4(3H)-quinazolinone dihydrochloride], the “% inhibition of ZIKV at 10 μM” value ([1]; 10 μM) is reported as “inactive”.
For `COc1cccc(-c2ccc3nc(/C=C/c4cccc(OC)n4)n(-c4cccc(C(C)(C)C)c4)c(=O)c3c2)c1` [Compound 30, 6-(3-Methoxyphenyl)-3-(3-tert-butylphenyl)-2-[2-(6-methoxypyridin-2-yl)vinyl]-4(3H)-quinazolinone], the “% inhibition of ZIKV at 10 μM” value ([1]; 10 μM) was “inactive”.
`CC(C)(C)c1cccc(-n2c(/C=C/c3ccc(C(F)(F)F)cc3)nc3ccc(N4CCCCC4)cc3c2=O)c1` [Compound 36] was tested, and the “% inhibition of ZIKV at 10 μM” value ([1]; 10 μM, 10 µM) was 90%.
For `COc1cccc(CCc2nc3ccc(N4CCCCC4)cc3c(=O)n2-c2cccc(C(C)(C)C)c2)n1` [Compound 53, 6-(Piperidin-1-yl)-3-(3-tert-butylphenyl)-2-[2-(6-methoxypyridin-2-yl)ethyl]-4(3H)-quinazolinone], the “% inhibition of ZIKV at 10 μM” value ([1]; 10 μM) was “inactive”.
In the case of `COc1cccc(CCc2nc3ccc(N4CCOCC4)cc3c(=O)n2-c2cccc(C(C)(C)C)c2)n1` [Compound 54, 6-Morpholino-3-(3-tert-butylphenyl)-2-[2-(6-methoxypyridin-2-yl)ethyl]-4(3H)-quinazolinone], the “% inhibition of ZIKV at 10 μM” value ([1]; 10 μM) is reported as “inactive”.
